Experimental data: ChEMBL document CHEMBL1125277, “Novel cerebroprotective agents with central nervous system stimulating activity. 1. Synthesis and pharmacology of 1-amino-7-hydroxyindan derivatives” (1991)

How the values were obtained:
Assay type in all cases: functional
[1] = tested on: Mus musculus; assay: Antihypoxic effect tested by the survival time (SVT) in mice at a dose of 100 mg/kg; parameters: unit: % of control
Procedure, shortened: (§1)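 Male ICR mice (20–30 g), groups of 10, dosed 0.25 h (iv, sc or ip) or 1 h (oral) before test. Mice placed in desiccator evacuated to 210 mmHg. Survival time measured from pump start to cessation of respiration, capped at 900 s. Activity expressed as % of control survival time; Wilcoxon sum test.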

[2] = tested on: Mus musculus; assay: Time of recovery of righting reflux (RRT) in seconds was measured after administration of 100 mg/kg orally in mice for the promotional effect on recovery from coma
Procedure, shortened: (§2)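 Male ICR mice (20–30 g) were dosed orally 1 h before concussion was induced, and saline-dosed mice served as controls. Times to recovery of righting reflex and of spontaneous movement were recorded in seconds. Brains were examined post mortem, and mice with contused brain wounds were excluded. Statistics used the Wilcoxon sum test.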

[3] = tested on: Mus musculus; assay: Time of recovery of spontaneous movement (SMT) in seconds was measured after administration of 100 mg/kg orally in mice for the promotional effect on recovery from coma; procedure, shortened: as §2
[4] = tested on: Mus musculus; assay: Antihypoxic effect by the survival time (SVT) in mice at a dose of 30 mg/kg administered subcutaneously in mice; parameters: unit: % of control; details: route subcutaneous; procedure, shortened: as §1
[5] = tested on: Mus musculus; assay: Antihypoxic effect by the survival time (SVT) in mice at a dose of 30 mg/kg administered intraperitoneally in mice; details: route intraperitoneal; procedure, shortened: as §1
[6] = tested on: Mus musculus; assay: Time of recovery of spontaneous movement (SMT) in seconds was measured after administration of 200 mg/kg perorally in mice for the promotional effect on recovery from coma; details: route oral; procedure, shortened: as §2
[7] = tested on: Mus musculus; assay: Time of recovery of righting reflux (RRT) in seconds was measured after administration of 200 mg/kg perorally in mice for the promotional effect on recovery from coma; details: route oral; procedure, shortened: as §2
[8] = tested on: Mus musculus; assay: Antihypoxic effect by the survival time (SVT) in mice at a dose of 3 mg/kg administered intravenously in mice; details: route intravenous; procedure, shortened: as §1
[9] = tested on: Mus musculus; assay: Time of recovery of righting reflux (RRT) in seconds was measured after administration of 2.5 mg/kg intravenously in mice for the promotional effect on recovery from coma; details: route intravenous
Procedure, shortened: (§3)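 This is the concussion-induced coma model in male ICR mice (20–30 g), with saline-treated controls. Righting-reflex and spontaneous-movement recovery times were recorded in seconds. Animals with contused brain wounds at post-mortem were excluded. Groups were compared by Wilcoxon sum test.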

[10] = tested on: Mus musculus; assay: Time of recovery of spontaneous movement (SMT) in seconds was measured after administration of 2.5 mg/kg intravenously in mice for the promotional effect on recovery from coma; details: route intravenous; procedure, shortened: as §3
[11] = tested on: Mus musculus; assay: Antihypoxic effect by the survival time (SVT) in mice at a dose of 100 mg/kg administered intraperitoneally in mice; procedure, shortened: as §1
[12] = tested on: Mus musculus; assay: Antihypoxic effect by the survival time (SVT) in mice at a dose of 40 mg/kg administered intraperitoneally in mice; details: route intraperitoneal; procedure, shortened: as §1
[13] = tested on: Mus musculus; assay: Time of recovery of righting reflux (RRT) in seconds was measured after administration of 40 mg/kg intraperitoneally in mice for the promotional effect on recovery from coma; details: route intraperitoneal
Procedure, shortened: (§4)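 Male ICR mice (20–30 g); concussion-induced coma model of head injury. Control mice received the same amount of physiological saline. Brains examined post mortem and mice with contused wounds excluded. Recovery times in seconds (righting reflex or spontaneous movement) expressed as % of control; Wilcoxon sum test.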

[14] = tested on: Mus musculus; assay: Time of recovery of spontaneous movement (SMT) in seconds was measured after administration of 40 mg/kg intraperitoneally in mice for the promotional effect on recovery from coma; details: route intraperitoneal; procedure, shortened: as §4

Row | Compound | SVT [1] | RRT ([2]; route oral) | SMT ([3]; route oral) | SVT [4] | also measured
1 | CCCCNC1CCc2c(C)cc(C)c(O)c21.Cl (configuration not stated) | 187.3 | 55.3 s | 57.7 s |  | 
2 | Cc1cc(CC(C)C)c(O)c2c1CCC2N.Cl (configuration not stated) | 149.9 | 59.3 s | 76.1 s | 281.4 | 
3 | Cl.NC1CCc2c(O)cccc21 (configuration not stated) | 103.9 |  |  |  | 
4 | Cc1cc(C)c2c(c1O)C(N)C(c1ccccc1)C2.Cl (configuration not stated) | 149.1 | 31.1 s | 37.6 s |  | SVT [5]: 185.7
5 | CCCc1cc(CC)c2c(c1O)C(N)CC2.Cl (configuration not stated) | 206.8 | 94.4 s | 116.3 s | 194.3 | 
6 | Cc1cc(C)c2c(c1O)C(N)C(C)(c1ccccc1)C2.Cl (configuration not stated) | 171.6 | 34.1 s | 34.7 s |  | 
7 | Cc1cc(C)c2c(c1O)C(N)C(C)(Cc1ccccc1)C2.Cl (configuration not stated) | 167.3 | 29.9 s | 32.6 s |  | 
8 | Cc1cc(C)c2c(c1O)C(N)C(C)(Cc1ccccc1)C2.Cl.O (configuration not stated) | 197 | 33 s | 28.8 s |  | 
9 | CC(C)(C)c1cc(C(C)(C)C)c2c(c1O)C(N)CC2.Cl (configuration not stated) | 119.2 | 160.2 s | 157.6 s |  | SVT [5]: 171.3
10 | Cc1cc(C)c2c(c1O)C(N)C(c1ccccc1Cl)C2.Cl (configuration not stated) | 151 | 35.8 s | 33.8 s |  | 
11 | CCCc1cc(C)c2c(c1O)C(N)CC2.Cl (configuration not stated) | 205.3 |  |  | 244.6 | 
12 | CN(C)CCCN1c2ccccc2CCc2ccccc21.Cl [IMIPRAMINE HYDROCHLORIDE] | 67.9 | 113.4 s | 115.5 s |  | 
13 | CN(C)CCOC(=O)COc1ccc(Cl)cc1 [MECLOFENOXATE] | 106 |  |  |  | SMT [6]: 63.8 s; RRT [7]: 53.8 s; SVT [8]: 133
14 | Cc1cc(CN)c(O)c2c1CCC2N.Cl (configuration not stated) | 110.2 | 69.9 s | 79.3 s | 74.3 | 
15 | Cc1cc(I)c(O)c2c1CCC2N.Cl (configuration not stated) |  | 81.1 s | 92.3 s | 184.6 | 
16 | COc1c(C)cc(C)c2c1C(N)C(C)(c1ccccc1)C2.Cl (configuration not stated) | 117.9 | 25 s | 23.9 s |  | 
17 | COc1c(C)cc(C)c2c1C(N)C(C)(C)C2.Cl (configuration not stated) | 164.3 | 43.6 s | 39.2 s |  | 
18 | Cc1ccccc1C1Cc2c(C)cc(C)c(O)c2C1N.Cl (configuration not stated) | 161.3 | 44.4 s | 45.9 s |  | 
19 | Cl.NC1CCc2c(Cl)cc(Cl)c(O)c21 (configuration not stated) |  |  |  | 65.8 | 

Row | Compound | SVT [1] | RRT ([2]; route oral) | SMT ([3]; route oral) | SVT [4] | also measured
20 | NC(=O)[C@@H]1CCCN1C(=O)[C@H](Cc1c[nH]cn1)NC(=O)[C@@H]1CCC(=O)N1 [PROTIRELIN] |  |  |  |  | RRT [9]: 40.8 s; SVT [8]: 43.4; SMT [10]: 40.9 s
21 | Cc1cc(C(C)(C)C)c(O)c(C(C)(C)C)c1 [BUTYLATED HYDROXYTOLUENE] | 87.6 | 69.6 s | 80.9 s |  | SVT ([11]; route intraperitoneal): 358.8
22 | CCCC(C)C1(CC)C(=O)N=C([O-])NC1=O.[Na+] (configuration not stated) [PENTOBARBITAL SODIUM] |  |  |  |  | SVT [12]: 306.7; RRT [13]: 494 s; SMT [14]: 283 s
23 | VITAMIN E | 178 |  |  |  | SVT [11]: 96.7; RRT [2]: 92.2 s; SMT [3]: 83.5 s
24 | CC(=O)Nc1cc(C)c2c(c1O)C(N)CC2.Cl (configuration not stated) |  |  |  | 46.8 | 
25 | Cc1cc(C(C)(C)C)c(O)c2c1CCC2N.Cl (configuration not stated) |  | 90.6 s | 113.5 s |  | SVT [5]: 252.8
26 | Cc1cc([N+](=O)[O-])c(O)c2c1CCC2N.Cl (configuration not stated) |  |  |  | 189.7 | 
27 | Cc1cc(C)c2c(c1O)C(N)C(C)(C)C2.Cl (configuration not stated) | 288 | 37.2 s | 53.9 s | 298.1 | 
28 | CCCc1ccc2c(c1O)C(N)CC2.Cl (configuration not stated) | 158 | 70.5 s | 79.5 s | 138 | 
29 | CCc1cc(C)c2c(c1O)C(N)C(c1ccccc1)C2.Cl (configuration not stated) | 97.4 | 89.2 s | 94.4 s |  | 
30 | Cc1cc(Br)c(O)c2c1CCC2N.Cl (configuration not stated) | 130.1 | 81.5 s | 83.4 s | 308 | 
31 | CNC1CCc2c(C)cc(C)c(O)c21.Cl (configuration not stated) |  | 57.9 s | 55.8 s | 177.5 | 
32 | Cc1ccc(O)c2c1CCC2N.Cl (configuration not stated) | 98.4 | 40.1 s | 42.6 s | 157.8 | 
33 | Cc1cc(C)c2c(c1O)C(N)CC2.Cl (configuration not stated) | 255.7 | 51.4 s | 61.4 s | 303.4 | 
34 | Cc1cc(C)c2c(c1O)C(N)C(Cc1ccccc1)C2.Cl (configuration not stated) | 148 | 47 s | 38.6 s |  | 
35 | Cl.NC1CCc2cccc(O)c21 (stereo in doubt; 11a) |  | 102 s | 99.1 s |  | SVT ([1]; 100 mg/kg): 204.8
36 | CCC(C)c1cc(C)c2c(c1O)C(N)CC2.Cl (configuration not stated) | 234.8 | 18.9 s | 23.3 s | 276.5 | 
37 | Cc1cc(C)c2c(c1O)C(N)C(C)C2.Cl (configuration not stated) | 237.7 | 79.1 s | 71 s |  | 
38 | Cl.NC1CCc2cccc(O)c21 (stereo in doubt; 11b) |  |  |  |  | SVT ([1]; 100 mg/kg): 78
